Results published in ChEMBL document CHEMBL4118031, “Halogenated Compounds from Directed Fermentation of Penicillium concentricum, an Endophytic Fungus of the Liverwort Trichocolea tomentella” (J Nat Prod, 2017).

Experiments:
[1] = test system: MCF7; test: Cytotoxicity against human MCF7 cells after 3 days by sulforhodamine B assay; format: functional, cell-based; conditions: MCF7, 72 h
Method in brief: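 Antiproliferative assay on MCF-7 breast cancer cells following a published protocol, with camptothecin as the positive control.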

[2] = test system: HT-29; test: Cytotoxicity against human HT-29 cells after 3 days by sulforhodamine B assay; format: functional, cell-based; conditions: HT-29, 72 h
Method in brief: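 Antiproliferative assay on HT-29 colon cancer cells following a protocol from earlier work, with paclitaxel as the positive control.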

Row | SMILES | IC50 [1] [µM] | IC50 [2] [µM]
1 | COc1cc(O)c2c(=O)c3c(C)cc(O)cc3oc2c1 | > 20 | > 20
2 | COC1=CC(=O)C[C@@H](C)[C@]12Oc1cc(OC)cc(OC)c1C2=O | > 20 | > 20
3 | COC1=CC(=O)C=C(C)[C@]12Oc1cc(OC)cc(OC)c1C2=O | > 20 | > 20
4 | O=C(OCCO)c1ccccc1 | > 20 | > 20
5 | O=C1C(CO)=C[C@@H](O)[C@@H](O)[C@@H]1Br | 9.7 | 
6 | O=C1C(CO)=C[C@@H](O)[C@@H](O)[C@@H]1Cl | > 20 | 
7 | OCc1cc(O)cc(Cl)c1O | 14.9 | 
8 | OCc1cc(O)cc(Br)c1O | 8.4 | 
9 | O=C1C(CO)=C[C@@H](O)[C@@H](O)[C@H]1Cl | > 20 | 
10 | COc1cc(O)c(C(=O)c2c(C)cc(O)cc2OC)c(O)c1 | > 20 | > 20
11 | COc1cc(O)c(C(=O)c2c(C)cc(O)cc2OC)c(O)c1Cl | > 20 | > 20
12 | O=C1C(CO)=C[C@@H](O)[C@@H](O)[C@H]1Br | 9.7 | 
13 | Cc1cc(O)cc2oc3cc(Cl)cc(O)c3c(=O)c12 | > 20 | 
14 | COc1cc(O)c2c(=O)c3c(C)cc(O)c(O)c3oc2c1 | > 20 | > 20
15 | OCC(O)c1ccccc1 (racemic) | > 20 | > 20
16 | Cc1cc(O)cc2oc(=O)c3c(O)cc(O)cc3c12 [ALTERNARIOL] | > 20 | > 20
17 | CC[C@@]1(O)C(=O)OCc2c1cc1n(c2=O)Cc2cc3ccccc3nc2-1 [CAMPTOTHECIN] | 0.073 | 
18 | O=C1C(CO)=C[C@@H](O)[C@H]2O[C@@H]12 [EPOXYDON] | 5.7 | 14.1
19 | OCc1cc(O)ccc1O [GENTISYL ALCOHOL] | 17.1 | 6.4
20 | COC1=CC(=O)C[C@@H](C)[C@]12Oc1c(Cl)c(OC)cc(OC)c1C2=O [GRISEOFULVIN] | 13.9 | > 20
21 | Cc1cc(O)cc2oc3cc(O)cc(O)c3c(=O)c12 [NORLICHEXANTHONE] | > 20 | > 20
22 | CC(=O)O[C@H]1C(=O)[C@@]2(C)[C@H]([C@H](OC(=O)c3ccccc3)[C@]3(O)C[C@H](OC(=O)[C@H](O)[C@@H](NC(=O)c4ccccc4)c4ccccc4)C(C)=C1C3(C)C)[C@]1(OC(C)=O)CO[C@@H]1C[C@@H]2O [PACLITAXEL] |  | 0.0014
